Experimental data: ChEMBL document CHEMBL4330127, “Discovery of Novel Pyruvate Dehydrogenase Kinase 4 Inhibitors for Potential Oral Treatment of Metabolic Diseases” (J Med Chem, 2019)
Activity calls are given as the source filed them. The rule behind the calls is not given here.

What was measured:
[1] = target: Cytochrome P450 2C19 (Homo sapiens, UniProt P33261); assay: Inhibition of CYP2C19 in human liver microsomes assessed as reduction in omeprazole hydroxylation by tandem mass spectrometry analysis; type: ADME
Sequence of Cytochrome P450 2C19 (P33261 whole entry): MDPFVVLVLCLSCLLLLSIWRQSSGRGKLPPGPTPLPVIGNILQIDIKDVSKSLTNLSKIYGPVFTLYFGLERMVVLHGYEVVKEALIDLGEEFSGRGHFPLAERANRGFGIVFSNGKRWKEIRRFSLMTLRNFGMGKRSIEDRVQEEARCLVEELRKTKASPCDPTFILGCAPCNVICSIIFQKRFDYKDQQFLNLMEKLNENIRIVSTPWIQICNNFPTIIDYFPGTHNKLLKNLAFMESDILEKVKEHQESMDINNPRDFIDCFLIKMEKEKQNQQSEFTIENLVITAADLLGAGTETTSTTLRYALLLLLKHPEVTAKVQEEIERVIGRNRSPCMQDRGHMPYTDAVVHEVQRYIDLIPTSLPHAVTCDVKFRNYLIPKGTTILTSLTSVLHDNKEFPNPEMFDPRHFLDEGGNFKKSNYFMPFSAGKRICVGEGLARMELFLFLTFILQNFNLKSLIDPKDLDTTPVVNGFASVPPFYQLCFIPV
How it was run: (§1)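 Pooled human liver microsomes incubated with compound at 0–50 μM final; CYP probe activities (phenacetin O-deethylation for 1A2, tolbutamide 4-hydroxylation for 2C9, omeprazole hydroxylation for 2C19, dextromethorphan O-demethylation for 2D6) run as a cocktail incubation and quantified by tandem MS; duplicates; IC50 derived.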

[2] = target: Cellular tumor antigen p53 (Homo sapiens) (UniProt P04637); assay: Induction of p53 phosphorylation at Ser-15 residue in human HCT116 cells after 24 hrs by Western blot analysis; type: cell-based
Sequence of Cellular tumor antigen p53 (Homo sapiens) (P04637 whole entry, looked up): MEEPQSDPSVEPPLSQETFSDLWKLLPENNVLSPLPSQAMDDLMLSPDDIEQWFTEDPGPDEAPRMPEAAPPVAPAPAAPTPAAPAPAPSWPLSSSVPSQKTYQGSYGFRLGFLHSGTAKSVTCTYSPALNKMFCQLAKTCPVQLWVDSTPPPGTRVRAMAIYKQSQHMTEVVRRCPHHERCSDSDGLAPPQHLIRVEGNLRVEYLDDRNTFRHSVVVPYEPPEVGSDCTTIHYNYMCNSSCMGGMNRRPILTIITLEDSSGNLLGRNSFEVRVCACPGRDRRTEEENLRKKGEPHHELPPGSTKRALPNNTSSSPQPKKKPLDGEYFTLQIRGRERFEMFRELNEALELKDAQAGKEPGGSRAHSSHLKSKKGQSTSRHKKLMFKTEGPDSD
How it was run: (§2)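 HCT116 and RKO cells given a range of compound doses for 24 h; lysates probed by Western blot for apoptosis-related proteins (p53, BAX, BCLxL).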

[3] = system: HFL1; assay: Cytotoxicity against HFL1 cells; type: cell-based; settings: Homo sapiens
[4] = system: HCT-116; assay: Cell cycle arrest in human HCT116 cells assessed as accumulation at G1/G0 phase at 10 uM after 24 hrs propidium iodide staining based flow cytometry (reference value: 42%); type: functional
How it was run: (§3)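 HCT116 and RKO cells were treated with compound alone or with oxaliplatin for 24 h before harvest. Cells were stained with propidium iodide, and DNA content was analysed by flow cytometry. Cell-cycle phase populations, including sub-G1, are given as percentages.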

[5] = system: RKO; assay: Cell cycle arrest in human RKO cells assessed as accumulation at S phase at 10 uM after 24 hrs propidium iodide staining based flow cytometry (reference value: 19.2%); type: functional
[6] = system: HCT-116; assay: Induction of apoptosis in human HCT116 cells assessed as increase in cleaved-PARP expression at 10 to 50 uM after 24 hrs by Western blot analysis; type: functional, cell-based; how it was run: as §2
[7] = system: RKO; assay: Cell cycle arrest in human RKO cells assessed as accumulation at G1/G0 phase at 25 uM after 24 hrs in presence of oxaliplatin propidium iodide staining based flow cytometry (reference value: 44.3%); type: functional; how it was run: as §3
[8] = system: RKO; assay: Induction of apoptosis in human RKO cells assessed as live cells at 25 uM after 24 hrs in presence of oxaliplatin by Annexin V/propidium iodide staining based flow cytometry (reference value: 86.4%); type: functional
[9] = system: RKO; assay: Cell cycle arrest in human RKO cells assessed as accumulation at sub-G1 phase at 25 uM after 24 hrs in presence of oxaliplatin propidium iodide staining based flow cytometry (reference value: 12%); type: functional; how it was run: as §3
[10] = system: HCT-116; assay: Cell cycle arrest in human HCT116 cells assessed as accumulation at sub-G1 phase at 50 uM after 24 hrs propidium iodide staining based flow cytometry (reference value: 17.8%); type: functional; how it was run: as §3
[11] = system: RKO; assay: Cell cycle arrest in human RKO cells assessed as accumulation at S phase at 50 uM after 24 hrs propidium iodide staining based flow cytometry (reference value: 19.2%); type: functional
[12] = system: HCT-116; assay: Induction of apoptosis in human HCT116 cells assessed as early apoptotic cells at 25 uM after 24 hrs by Annexin V/propidium iodide staining based flow cytometry (reference value: 4.36%); type: functional
[13] = system: RKO; assay: Induction of apoptosis in human RKO cells assessed as increase in cleaved-PARP expression at 10 to 50 uM after 24 hrs by Western blot analysis; type: functional, cell-based; how it was run: as §2
[14] = system: HCT-116; assay: Induction of apoptosis in human HCT116 cells after 24 hrs by Annexin V/propidium iodide staining based flow cytometry; type: functional, cell-based
[15] = system: HCT-116; assay: Induction of apoptosis in human HCT116 cells assessed as increase in cleaved caspase-3 expression at 10 to 50 uM after 24 hrs by Western blot analysis; type: functional, cell-based; how it was run: as §2
[16] = system: HCT-116; assay: Induction of apoptosis in human HCT116 cells assessed as early apoptotic cells at 25 uM after 24 hrs in presence of oxaliplatin by Annexin V/propidium iodide staining based flow cytometry (reference value: 7.31%); type: functional
[17] = system: HCT-116; assay: Induction of apoptosis in human HCT116 cells assessed as necrotic cells at 25 uM after 24 hrs in presence of oxaliplatin by Annexin V/propidium iodide staining based flow cytometry (reference value: 21.2%); type: functional
[18] = target: [Pyruvate dehydrogenase (acetyl-transferring)] kinase isozyme 4, mitochondrial (Homo sapiens, UniProt Q16654); assay: Inhibition of PDK4 in HEK293T cells assessed as reduction in PDHE1alpha phosphorylation at Ser-300 residue by measuring phosphorylated PDHE1alpha level at 10 uM after 24 hrs by Western blot analysis; type: cell-based
Sequence of [Pyruvate dehydrogenase (acetyl-transferring)] kinase isozyme 4, mitochondrial (Q16654 whole entry, looked up): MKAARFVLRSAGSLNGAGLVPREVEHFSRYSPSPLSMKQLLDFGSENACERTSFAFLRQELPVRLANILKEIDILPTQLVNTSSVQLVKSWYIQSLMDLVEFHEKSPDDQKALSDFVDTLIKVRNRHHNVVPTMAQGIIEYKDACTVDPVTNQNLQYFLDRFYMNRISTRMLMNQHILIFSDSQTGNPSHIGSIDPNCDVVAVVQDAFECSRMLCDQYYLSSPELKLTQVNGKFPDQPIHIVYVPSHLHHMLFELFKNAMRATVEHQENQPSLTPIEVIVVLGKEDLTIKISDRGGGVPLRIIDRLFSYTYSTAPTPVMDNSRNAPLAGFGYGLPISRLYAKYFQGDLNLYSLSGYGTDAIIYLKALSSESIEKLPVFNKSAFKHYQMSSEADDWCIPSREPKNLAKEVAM
How it was run: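 HEK293T cells grown in high-glucose DMEM with 10% FBS at 37 °C, 5% CO2. Medium renewed after 24 h, then cells exposed to compound for 24 h and lysed. 20 μg protein per lane Western blotted with antibodies to phospho-PDHE1α Ser232, Ser293 and Ser300 and to total PDHE1α. Band intensity quantified relative to control; triplicate.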

[19] = system: HCT-116; assay: Cell cycle arrest in human HCT116 cells assessed as accumulation at G1/G0 phase at 25 uM after 24 hrs in presence of oxaliplatin propidium iodide staining based flow cytometry (reference value: 41.3%); type: functional; how it was run: as §3
[20] = system: Mast cell; assay: Inhibition of degranulation in IgE-labeled bone marrow-derived mast cells (unknown origin) assessed as reduction in beta-hexosaminidase release preincubated for 1 hr followed by HSA stimulation and measured after 15 mins; type: functional, cell-based
[21] = system: RKO; assay: Induction of apoptosis in human RKO cells assessed as increase in cleaved caspase-3 expression at 10 to 50 uM after 24 hrs by Western blot analysis; type: functional, cell-based; how it was run: as §2
[22] = system: RKO; assay: Cell cycle arrest in human RKO cells assessed as accumulation at G2/M phase at 10 uM after 24 hrs propidium iodide staining based flow cytometry (reference value: 23.3%); type: functional; how it was run: as §3
[23] = target: Cellular tumor antigen p53 (Homo sapiens) (UniProt P04637); assay: Induction of p53 phosphorylation at Ser-15 residue in human RKO cells after 24 hrs by Western blot analysis; type: cell-based; how it was run: as §2
[24] = system: HCT-116; assay: Induction of apoptosis in human HCT116 cells assessed as live cells at 25 uM after 24 hrs in presence of oxaliplatin by Annexin V/propidium iodide staining based flow cytometry (reference value: 57.3%); type: functional
[25] = system: HCT-116; assay: Induction of apoptosis in human HCT116 cells assessed as necrotic cells at 50 uM after 24 hrs by Annexin V/propidium iodide staining based flow cytometry (reference value: 2.92%); type: functional
[26] = target: Cytochrome P450 2C9 (Homo sapiens, UniProt P11712); assay: Inhibition of CYP2C9 in human liver microsomes assessed as reduction in tolbutamide 4-hydroxylation by tandem mass spectrometry analysis; type: ADME; how it was run: as §1
Sequence of Cytochrome P450 2C9 (P11712 whole entry): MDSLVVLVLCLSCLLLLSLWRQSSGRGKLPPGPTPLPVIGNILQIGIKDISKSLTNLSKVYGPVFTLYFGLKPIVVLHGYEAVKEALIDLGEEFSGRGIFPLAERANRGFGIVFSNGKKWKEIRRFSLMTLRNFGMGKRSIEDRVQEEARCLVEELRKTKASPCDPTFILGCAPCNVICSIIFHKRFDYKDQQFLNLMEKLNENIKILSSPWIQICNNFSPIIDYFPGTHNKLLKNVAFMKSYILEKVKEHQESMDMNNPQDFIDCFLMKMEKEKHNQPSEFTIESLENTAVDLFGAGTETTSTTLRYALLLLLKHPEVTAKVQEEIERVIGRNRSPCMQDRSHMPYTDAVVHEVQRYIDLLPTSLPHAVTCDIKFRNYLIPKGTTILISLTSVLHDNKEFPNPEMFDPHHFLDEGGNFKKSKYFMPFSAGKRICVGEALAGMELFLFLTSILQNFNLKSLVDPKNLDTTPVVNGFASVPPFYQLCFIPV

[27] = system: HCT-116; assay: Induction of apoptosis in human HCT116 cells assessed as late apoptotic cells at 10 uM after 24 hrs by Annexin V/propidium iodide staining based flow cytometry (reference value: 8.36%); type: functional
[28] = target: UDP-glucuronosyltransferase 1A9 (Homo sapiens, UniProt O60656); assay: Inhibition of UGT1A9 in human liver microsomes assessed as reduction in mycophenolic acid glucuronidation by tandem mass spectrometry analysis; type: ADME
Sequence of UDP-glucuronosyltransferase 1A9 (O60656 whole entry): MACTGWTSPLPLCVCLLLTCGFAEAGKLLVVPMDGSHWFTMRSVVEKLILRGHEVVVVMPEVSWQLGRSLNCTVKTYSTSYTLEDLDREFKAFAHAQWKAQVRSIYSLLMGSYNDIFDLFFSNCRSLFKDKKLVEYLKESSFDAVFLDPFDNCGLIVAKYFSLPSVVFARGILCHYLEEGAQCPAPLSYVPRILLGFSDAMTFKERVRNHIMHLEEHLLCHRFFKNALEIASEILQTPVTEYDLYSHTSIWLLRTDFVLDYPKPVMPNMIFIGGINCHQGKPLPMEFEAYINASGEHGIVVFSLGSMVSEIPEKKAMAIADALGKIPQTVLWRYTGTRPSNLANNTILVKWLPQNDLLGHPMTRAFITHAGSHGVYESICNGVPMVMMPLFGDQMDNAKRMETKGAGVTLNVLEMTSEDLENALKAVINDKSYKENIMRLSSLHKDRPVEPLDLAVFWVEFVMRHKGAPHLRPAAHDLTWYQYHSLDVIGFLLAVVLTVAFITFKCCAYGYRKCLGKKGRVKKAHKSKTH
How it was run: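 Pooled human liver microsomes; test compound at final 0–50 μM in a cocktail incubation with probe substrates: midazolam 1′-hydroxylation (CYP3A), SN-38 glucuronidation (UGT1A1), trifluoperazine N-glucuronidation (UGT1A4), mycophenolic acid glucuronidation (UGT1A9), naloxone 3-glucuronidation (UGT2B7). Metabolites measured by tandem MS; IC50 determined; duplicate.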

[29] = system: RKO; assay: Cell cycle arrest in human RKO cells assessed as accumulation at G1/G0 phase at 50 uM after 24 hrs propidium iodide staining based flow cytometry (reference value: 39.9%); type: functional; how it was run: as §3

**Q.** For Cl.O=C1c2ccccc2C(=O)c2c1cccc2-c1cnn(C2CCNCC2)c1, which IC50 [1] is on record?
**A.** 42.4 µM

**Q.** And the Activity [2]?
**A.** Dose-dependent effect

**Q.** What about the IC50 [3] of the same compound?
**A.** 36.5 µM

**Q.** What about the Activity [4] of the same compound?
**A.** 41.6%

**Q.** What about the Activity [5] of the same compound?
**A.** 13.8%

**Q.** What about the Activity [6] of the same compound?
**A.** Active

**Q.** What about the Activity [7] of the same compound?
**A.** 8.2%

**Q.** And the Activity [8]?
**A.** 36.8%

**Q.** What about the Activity [9] of the same compound?
**A.** 67.4%

**Q.** What about the Activity [10] of the same compound?
**A.** 78.2%

**Q.** What about the Activity [11] of the same compound?
**A.** 2.7%

**Q.** What about the Activity [12] of the same compound?
**A.** 7.1%

**Q.** And the Activity [13]?
**A.** Active

**Q.** And the Activity [14]?
**A.** Dose-dependent effect

**Q.** And the Activity [15]?
**A.** Active

**Q.** What about the Activity [16] of the same compound?
**A.** 7.7%

**Q.** What about the Activity [17] of the same compound?
**A.** 25.9%

**Q.** And the fold change (FC) [18]?
**A.** 0.26

**Q.** And the Activity [19]?
**A.** 17.8%

**Q.** And the inhibition [20]?
**A.** Dose-dependent effect

**Q.** What about the Activity [21] of the same compound?
**A.** Active

**Q.** What about the Activity [22] of the same compound?
**A.** 18.1%

**Q.** And the Activity [23]?
**A.** Dose-dependent effect

**Q.** And the Activity [24]?
**A.** 44.6%

**Q.** And the Activity [25]?
**A.** 20.2%

**Q.** What about the IC50 [26] of the same compound?
**A.** > 50 µM

**Q.** What about the Activity [27] of the same compound?
**A.** 7.1%

**Q.** What about the IC50 [28] of the same compound?
**A.** > 50 µM

**Q.** What about the Activity [29] of the same compound?
**A.** 3.4%
